Assay results collected from several papers.
PTGS1: Prostaglandin G/H synthase 1 (PTGS1, Ovis aries, UniProt P05979)
Organic anion transporter 3: Organic anion transporter 3 (Mus musculus, UniProt O88909)

| SMILES | target | test | setting | endpoint | value |
| --- | --- | --- | --- | --- | --- |
| COc1ccc(-n2c(-c3ccccc3)csc2=NN=Cc2c(C)ccc(C(C)C)c2O)cc1 | PTGS1 | enzyme activity, inhibitor, absorbance |  | IC50 | 14.3 µM |
| O=c1cc(-c2ccc(O)cc2)oc2c([C@@H]3OC[C@H](O)[C@H](O)[C@H]3O)c(O)c([C@@H]3O[C@H](CO)[C@@H](O)[C@H](O)[C@H]3O)c(O)c12 | Calcium/calmodulin-dependent protein kinase type II subunit delta (CAMK2D, Homo sapiens, UniProt Q13557) | binding, SPR |  | Kd | 140 µM |
| COc1cc(C(=O)OCCCN2CCCN(CCCOC(=O)c3cc(OC)c(OC)c(OC)c3)CC2)cc(OC)c1OC | Equilibrative nucleoside transporter 2 (Homo sapiens, UniProt Q14542) | transporter uptake, inhibitor, radiometric | oocytes | IC50 | 256 µM |
| COc1ccc(-c2csc(=NN=Cc3c(C)ccc(C(C)C)c3O)n2-c2ccccc2Cl)cc1 | PTGS1 | enzyme activity, inhibitor, absorbance |  | IC50 | 9.87 µM |
| N=c1c[n+](N2CCOCC2)[n-]o1 | NAD-dependent protein deacetylase sirtuin-3, mitochondrial (SIRT3, Homo sapiens, UniProt Q9NTG7) | enzyme activity, inhibitor |  | IC50 | 35 µM |
| CC1(CN)CCN(c2cnc3c(Sc4ccncc4Cl)n[nH]c3n2)CC1 | Tyrosine-protein phosphatase non-receptor type 11 (PTPN11, Homo sapiens, UniProt Q06124) | enzyme activity, inhibitor |  | IC50 | > 100 µM |
| Nc1ncnc2c1ncn2[C@@H]1O[C@H](CO)[C@@H](O)[C@H]1O | Organic anion transporter 3 | transporter uptake, inhibitor, radiometric | oocytes | IC50 | 930 µM |
| CCCC(=O)NCCCN1CCc2c([nH]c3ccc(Cl)cc23)C1 | Sodium-dependent serotonin transporter (SLC6A4, Homo sapiens, UniProt P31645) | transporter uptake, inhibitor |  | IC50 | 96.2 µM |
| Cn1c(=O)c2c(ncn2C)n(C)c1=O | Organic anion transporter 3 | transporter uptake, inhibitor, radiometric | oocytes | IC50 | 7.5 µM |
| CC(=O)N[C@H]1C(O)O[C@H](CO)[C@@H](O[C@@H]2O[C@H](CO)[C@H](O)[C@H](O)[C@H]2O)[C@@H]1O (stereo partly shown) | Galectin-7 (LGALS7, Homo sapiens, UniProt P47929) | binding, ITC |  | Kd | 225 µM |
